Measured values taken from ChEMBL document CHEMBL6134764, “Synthesis and biological evaluation of novel D-ring fused steroidal N(2)-substituted-1,2,3-triazoles” (RSC Med Chem, 2025).
Activity calls are given as the source filed them. The calls are words filed in the database; no cut-off is given here.

Biological target: T1, Estrogen receptor (Homo sapiens) (UniProt P03372)
T1 sequence (whole entry): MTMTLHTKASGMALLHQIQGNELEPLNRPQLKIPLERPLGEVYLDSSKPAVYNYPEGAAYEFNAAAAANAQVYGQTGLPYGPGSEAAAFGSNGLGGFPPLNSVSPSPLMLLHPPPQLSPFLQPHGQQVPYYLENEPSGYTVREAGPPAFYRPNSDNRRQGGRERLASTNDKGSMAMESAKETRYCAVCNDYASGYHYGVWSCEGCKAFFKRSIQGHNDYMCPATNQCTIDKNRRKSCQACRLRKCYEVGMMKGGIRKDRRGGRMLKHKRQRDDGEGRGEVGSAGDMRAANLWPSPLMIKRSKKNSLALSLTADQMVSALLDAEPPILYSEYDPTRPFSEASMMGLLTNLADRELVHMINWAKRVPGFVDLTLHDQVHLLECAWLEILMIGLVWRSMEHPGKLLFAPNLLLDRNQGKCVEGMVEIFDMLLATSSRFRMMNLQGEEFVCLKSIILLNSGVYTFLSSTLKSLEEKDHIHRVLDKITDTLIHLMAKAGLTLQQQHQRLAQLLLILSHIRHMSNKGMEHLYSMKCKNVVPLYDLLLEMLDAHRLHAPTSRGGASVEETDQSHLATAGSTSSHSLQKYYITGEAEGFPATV
Assay: Binding affinity to human recombinant ERalpha ligand binding domain extracted from saccharomyces cerevisiae coexpressing yellow fluorescent protein assessed as relative binding affinity at 10 uM incubated for 14 to 16 hrs by fluorimetry based fluorescence microscopic analysis
Settings: time 14-16 hrs
Summary of the method: (§1)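 S. cerevisiae FY250 carrying receptor LBD–EYFP fusions (human ERα, ERβ, AR; rat GR); raffinose drop-out medium, grown to OD600 ~0.6, fusion induced with 2% galactose. Compounds 10 μM (ER, AR) or 100 μM (GR), 14–16 h, 25 °C, dark; DMSO solvent control. Fluorescence at ex/em 485/538 nm, triplicate; fold change vs DMSO (normalized to 1).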

Row | SMILES | Activity
1 | C[C@]12CC[C@@H]3c4ccc(OCc5ccccc5)cc4CC[C@H]3[C@@H]1Cc1nn(Cc3ccccc3)nc12 | inactive
2 | CCCCCCCCn1nc2c(n1)[C@@]1(C)CC[C@@H]3c4ccc(OCc5ccccc5)cc4CC[C@H]3[C@@H]1C2 | inactive
3 | CCn1nc2c(n1)[C@@]1(C)CC[C@H]3[C@@H](CC=C4C[C@@H](O)CC[C@@]43C)[C@@H]1C2 | inactive
4 | Cn1nc2c(n1)[C@@]1(C)CC[C@H]3[C@@H](CC=C4C[C@@H](O)CC[C@@]43C)[C@@H]1C2 | inactive
5 | CCn1nc2c(n1)[C@@]1(C)CC[C@@H]3c4ccc(OCc5ccccc5)cc4CC[C@H]3[C@@H]1C2 | inactive
6 | C[C@]12CC[C@H](O)CC1=CC[C@@H]1[C@@H]2CC[C@]2(C)c3nn(Cc4ccccc4)nc3C[C@@H]12 | inactive
7 | CCOC(=O)Cn1nc2c(n1)[C@@]1(C)CC[C@H]3[C@@H](CC=C4C[C@@H](O)CC[C@@]43C)[C@@H]1C2 | inactive

Further lines, results first:

Row | Activity | SMILES
8 | inactive | C[C@]12CC[C@H](O)CC1=CC[C@@H]1[C@@H]2CC[C@]2(C)c3nn(CCN)nc3C[C@@H]12
9 | inactive | CCCCn1nc2c(n1)[C@@]1(C)CC[C@H]3[C@@H](CC=C4C[C@@H](O)CC[C@@]43C)[C@@H]1C2
10 | inactive | Cn1nc2c(n1)[C@@]1(C)CC[C@@H]3c4ccc(OCc5ccccc5)cc4CC[C@H]3[C@@H]1C2
11 | inactive | CC(=O)O[C@H]1CC[C@@]2(C)C(=CC[C@@H]3[C@@H]2CC[C@]2(C)c4nn(C(C)=O)nc4C[C@@H]32)C1

Biological target: T2, Androgen receptor (Homo sapiens) (UniProt P10275)
T2 sequence (whole entry): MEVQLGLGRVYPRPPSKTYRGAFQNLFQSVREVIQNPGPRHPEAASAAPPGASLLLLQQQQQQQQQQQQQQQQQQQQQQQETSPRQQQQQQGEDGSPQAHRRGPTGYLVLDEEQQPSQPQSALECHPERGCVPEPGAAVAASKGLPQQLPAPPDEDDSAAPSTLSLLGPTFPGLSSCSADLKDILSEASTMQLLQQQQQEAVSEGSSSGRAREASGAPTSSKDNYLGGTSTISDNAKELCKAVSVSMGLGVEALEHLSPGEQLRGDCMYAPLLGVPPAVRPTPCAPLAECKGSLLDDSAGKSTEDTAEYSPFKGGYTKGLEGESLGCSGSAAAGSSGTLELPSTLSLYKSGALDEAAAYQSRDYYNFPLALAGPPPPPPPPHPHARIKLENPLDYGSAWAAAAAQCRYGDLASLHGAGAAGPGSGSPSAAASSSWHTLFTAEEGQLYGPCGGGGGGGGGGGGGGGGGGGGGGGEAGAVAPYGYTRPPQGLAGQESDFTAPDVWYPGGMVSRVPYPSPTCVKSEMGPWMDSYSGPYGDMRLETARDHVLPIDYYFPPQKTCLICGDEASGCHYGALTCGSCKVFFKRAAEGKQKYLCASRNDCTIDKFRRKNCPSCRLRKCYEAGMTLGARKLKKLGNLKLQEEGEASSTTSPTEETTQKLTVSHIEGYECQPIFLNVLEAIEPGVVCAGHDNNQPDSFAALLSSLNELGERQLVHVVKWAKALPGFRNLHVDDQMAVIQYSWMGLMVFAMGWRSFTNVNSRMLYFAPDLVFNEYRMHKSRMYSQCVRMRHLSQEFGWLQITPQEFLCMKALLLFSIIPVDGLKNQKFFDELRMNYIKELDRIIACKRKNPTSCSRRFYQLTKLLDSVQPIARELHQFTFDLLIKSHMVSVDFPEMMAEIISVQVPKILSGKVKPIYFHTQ
Assay: Binding affinity to human recombinant androgen receptor ligand binding domain extracted from saccharomyces cerevisiae coexpressing yellow fluorescent protein assessed as relative binding affinity at 10 uM incubated for 14 to 16 hrs by fluorimetry based fluorescence microscopic analysis
Settings: time 14-16 hrs
Summary of the method: as §1

Row | SMILES | Activity
12 | C[C@]12CC[C@@H]3c4ccc(OCc5ccccc5)cc4CC[C@H]3[C@@H]1Cc1nn(Cc3ccccc3)nc12 | inactive
13 | CCCCCCCCn1nc2c(n1)[C@@]1(C)CC[C@@H]3c4ccc(OCc5ccccc5)cc4CC[C@H]3[C@@H]1C2 | inactive
14 | CCn1nc2c(n1)[C@@]1(C)CC[C@H]3[C@@H](CC=C4C[C@@H](O)CC[C@@]43C)[C@@H]1C2 | inactive
15 | Cn1nc2c(n1)[C@@]1(C)CC[C@H]3[C@@H](CC=C4C[C@@H](O)CC[C@@]43C)[C@@H]1C2 | inactive
16 | CCn1nc2c(n1)[C@@]1(C)CC[C@@H]3c4ccc(OCc5ccccc5)cc4CC[C@H]3[C@@H]1C2 | inactive
17 | C[C@]12CC[C@H](O)CC1=CC[C@@H]1[C@@H]2CC[C@]2(C)c3nn(Cc4ccccc4)nc3C[C@@H]12 | inactive
18 | CCOC(=O)Cn1nc2c(n1)[C@@]1(C)CC[C@H]3[C@@H](CC=C4C[C@@H](O)CC[C@@]43C)[C@@H]1C2 | inactive

Next, values leading:

Row | Activity | SMILES
19 | inactive | C[C@]12CC[C@H](O)CC1=CC[C@@H]1[C@@H]2CC[C@]2(C)c3nn(CCN)nc3C[C@@H]12
20 | inactive | CCCCn1nc2c(n1)[C@@]1(C)CC[C@H]3[C@@H](CC=C4C[C@@H](O)CC[C@@]43C)[C@@H]1C2
21 | inactive | Cn1nc2c(n1)[C@@]1(C)CC[C@@H]3c4ccc(OCc5ccccc5)cc4CC[C@H]3[C@@H]1C2
22 | inactive | CC(=O)O[C@H]1CC[C@@]2(C)C(=CC[C@@H]3[C@@H]2CC[C@]2(C)c4nn(C(C)=O)nc4C[C@@H]32)C1

Biological target: Estrogen receptor beta (Homo sapiens) (UniProt Q92731)
Sequence (Q92731 whole entry, the tested form may be a part): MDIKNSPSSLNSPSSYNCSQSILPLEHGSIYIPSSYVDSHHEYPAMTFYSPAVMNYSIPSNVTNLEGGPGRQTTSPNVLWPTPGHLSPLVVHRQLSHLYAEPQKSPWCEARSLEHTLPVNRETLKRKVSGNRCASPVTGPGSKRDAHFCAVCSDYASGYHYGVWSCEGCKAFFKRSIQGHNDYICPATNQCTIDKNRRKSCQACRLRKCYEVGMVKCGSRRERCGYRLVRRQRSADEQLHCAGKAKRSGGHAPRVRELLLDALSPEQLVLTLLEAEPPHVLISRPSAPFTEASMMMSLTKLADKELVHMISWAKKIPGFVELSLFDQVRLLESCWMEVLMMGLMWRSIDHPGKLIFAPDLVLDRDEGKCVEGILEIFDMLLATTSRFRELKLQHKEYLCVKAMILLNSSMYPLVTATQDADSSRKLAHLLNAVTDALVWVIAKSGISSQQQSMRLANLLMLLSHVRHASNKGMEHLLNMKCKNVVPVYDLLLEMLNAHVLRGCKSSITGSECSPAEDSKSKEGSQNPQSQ
Assay: Binding affinity to human recombinant ERbeta ligand binding domain extracted from saccharomyces cerevisiae coexpressing yellow fluorescent protein assessed as relative binding affinity at 10 uM incubated for 14 to 16 hrs by fluorimetry based fluorescence microscopic analysis
Settings: time 14-16 hrs
Summary of the method: as §1

Row | Activity | SMILES
23 | Active | C[C@]12CC[C@@H]3c4ccc(OCc5ccccc5)cc4CC[C@H]3[C@@H]1Cc1nn(Cc3ccccc3)nc12
24 | Active | Cn1nc2c(n1)[C@@]1(C)CC[C@H]3[C@@H](CC=C4C[C@@H](O)CC[C@@]43C)[C@@H]1C2
25 | Active | CC(=O)O[C@H]1CC[C@@]2(C)C(=CC[C@@H]3[C@@H]2CC[C@]2(C)c4nn(C(C)=O)nc4C[C@@H]32)C1

Biological target: T3, Aldo-keto reductase family 1 member C4 (Homo sapiens) (UniProt P17516)
T3 sequence (whole entry): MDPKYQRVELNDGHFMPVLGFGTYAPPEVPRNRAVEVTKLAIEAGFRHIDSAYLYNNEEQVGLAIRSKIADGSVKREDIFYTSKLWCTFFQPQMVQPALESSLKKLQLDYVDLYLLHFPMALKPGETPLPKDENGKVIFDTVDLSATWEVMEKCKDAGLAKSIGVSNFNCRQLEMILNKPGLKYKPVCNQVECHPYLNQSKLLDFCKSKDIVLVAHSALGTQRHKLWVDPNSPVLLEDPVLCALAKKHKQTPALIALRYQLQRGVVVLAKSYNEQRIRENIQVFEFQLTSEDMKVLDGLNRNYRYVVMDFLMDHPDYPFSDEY
Assay: Inhibition of N-terminal his-tagged recombinant human AKR1C4 assessed as NADPH consumption using 9,10-phenanthrenequinone as substrate at 33 uM by fluorescence spectroscopic analysis relative to control
Settings: not given
Summary of the method: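 N-His-tagged human AKR1C4 from E. coli BL21(DE3), purified by Ni-affinity and size exclusion. Enzyme at 160 μg/mL with 17 μM 9,10-phenanthrenequinone and 250 μM NADPH in 100 mM potassium phosphate pH 6.0, 37 °C, duplicate. Compound at 33 μM final. NADPH fluorescence (ex 340/em 460 nm) read every 30 s for 10 min; inhibition from linear slope vs uninhibited enzyme (100%).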

Row | SMILES | inhibition
26 | C[C@]12CC[C@@H]3c4ccc(OCc5ccccc5)cc4CC[C@H]3[C@@H]1Cc1nn(Cc3ccccc3)nc12 | 0%
27 | CCCCCCCCn1nc2c(n1)[C@@]1(C)CC[C@@H]3c4ccc(OCc5ccccc5)cc4CC[C@H]3[C@@H]1C2 | 0%
28 | CCn1nc2c(n1)[C@@]1(C)CC[C@H]3[C@@H](CC=C4C[C@@H](O)CC[C@@]43C)[C@@H]1C2 | 2.81%
29 | Cn1nc2c(n1)[C@@]1(C)CC[C@H]3[C@@H](CC=C4C[C@@H](O)CC[C@@]43C)[C@@H]1C2 | 0%
30 | CCn1nc2c(n1)[C@@]1(C)CC[C@@H]3c4ccc(OCc5ccccc5)cc4CC[C@H]3[C@@H]1C2 | 0%
31 | CC(C)Cc1ccc(C(C)C(=O)O)cc1 (configuration not stated) | 43.9%
32 | C[C@]12CC[C@H](O)CC1=CC[C@@H]1[C@@H]2CC[C@]2(C)c3nn(Cc4ccccc4)nc3C[C@@H]12 | 0%
33 | CCOC(=O)Cn1nc2c(n1)[C@@]1(C)CC[C@H]3[C@@H](CC=C4C[C@@H](O)CC[C@@]43C)[C@@H]1C2 | 0%

Further lines, results first:

Row | inhibition | SMILES
34 | 2.29% | C[C@]12CC[C@H](O)CC1=CC[C@@H]1[C@@H]2CC[C@]2(C)c3nn(CCN)nc3C[C@@H]12
35 | 0% | CCCCn1nc2c(n1)[C@@]1(C)CC[C@H]3[C@@H](CC=C4C[C@@H](O)CC[C@@]43C)[C@@H]1C2
36 | 0% | Cn1nc2c(n1)[C@@]1(C)CC[C@@H]3c4ccc(OCc5ccccc5)cc4CC[C@H]3[C@@H]1C2
37 | 8.32% | CC(=O)O[C@H]1CC[C@@]2(C)C(=CC[C@@H]3[C@@H]2CC[C@]2(C)c4nn(C(C)=O)nc4C[C@@H]32)C1

Test system: HCT-116
Assay: Cytotoxicity against human HCT-116 cells assessed as reduction in cell viability incubated for 72 hrs by resazurin assay
Settings: HCT-116, 72 h

Row | SMILES | IC50
38 | C[C@]12CC[C@H](O)CC1=CC[C@@H]1[C@@H]2CC[C@]2(C)c3nn(CCN)nc3C[C@@H]12 | 22.3 µM

Test system: Huh-7
Assay: Cytotoxicity against human Huh-7 cells assessed as reduction in cell viability incubated for 72 hrs by resazurin assay
Settings: Huh-7, 72 h

Row | SMILES | IC50
39 | C[C@]12CC[C@H](O)CC1=CC[C@@H]1[C@@H]2CC[C@]2(C)c3nn(CCN)nc3C[C@@H]12 | 22.3 µM

Test system: MCF7
Assay: Cytotoxicity against human MCF7 cells assessed as reduction in cell viability incubated for 72 hrs by resazurin assay
Settings: MCF7, 72 h

Row | SMILES | IC50
40 | C[C@]12CC[C@H](O)CC1=CC[C@@H]1[C@@H]2CC[C@]2(C)c3nn(CCN)nc3C[C@@H]12 | 22.3 µM

Test system: MDA-MB-231
Assay: Cytotoxicity against human MDA-MB-231 cells assessed as reduction in cell viability incubated for 72 hrs by resazurin assay
Settings: MDA-MB-231, 72 h

Row | SMILES | IC50
41 | C[C@]12CC[C@H](O)CC1=CC[C@@H]1[C@@H]2CC[C@]2(C)c3nn(CCN)nc3C[C@@H]12 | 22.3 µM

Test system: not listed separately
Assay: Toxicity in human hTERT-BJ cells assessed as reduction in cell viability at 0.01 to 100 uM incubated for 72 hrs by resazurin assay
Assay type: cell-based
Settings: dose 0.01-100 µM
Summary of the method: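 hTERT-immortalized BJ-5ta foreskin fibroblasts grown in high-glucose DMEM with 20% Medium 199 and 10% FBS. Exposed to 0.01–100 μM for 72 h, then 0.01 mg/mL resazurin for 2 h, fluorescence at 584 nm; n = 3; one-way ANOVA with Dunnett's test vs control.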

Row | SMILES | Activity
42 | C[C@]12CC[C@H](O)CC1=CC[C@@H]1[C@@H]2CC[C@]2(C)c3nn(CCN)nc3C[C@@H]12 | Toxic
